Measured values taken from ChEMBL document CHEMBL1147453, “3,4-Dihydroquinazoline derivatives as novel selective T-type Ca2+ channel blockers” (Bioorg Med Chem Lett, 2004).

Key:
[1] = target: Voltage-dependent T-type calcium channel subunit alpha-1H (Homo sapiens) (UniProt O95180); test: In vitro inhibitory effect on alpha-1H T-type [Ca2+] channels expressed in Xenopus oocytes at 100 uM; type: functional, cell-based; conditions: Oocyte
Outline: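 Preliminary screen at 100 µM on α1H T-type Ca2+ channels expressed in Xenopus oocytes, recorded by two-electrode voltage clamp. Output is percent inhibition of current.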

[2] = target: T1, Voltage-dependent T-type calcium channel subunit alpha-1G (Homo sapiens, UniProt O43497); test: In vitro inhibition of alpha-1G T-type [Ca2+] channels expressed in HEK293 cells; type: functional, cell-based
Outline: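 α1G T-type Ca2+ currents recorded in HEK293 cells by whole-cell patch clamp. IC50 is the molar concentration giving 50% inhibition of α1G current, obtained by fitting raw data to dose–response curves.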

[3] = target: T1, Voltage-dependent T-type calcium channel subunit alpha-1G; test: Concentration of the compounds required for inhibition of HEK293 cells (alpha1G T-type); type: functional, cell-based
[4] = target: Voltage-dependent N-type calcium channel subunit alpha-1B (Homo sapiens) (UniProt Q00975); test: Inhibition of HVA N-type [Ca2+] channels of major pelvic ganglion (MPG) neurons at 10 uM; type: functional
Outline: (§1)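 Major pelvic ganglion (MPG) neurons, compound at 10 µM. Percent inhibition measured for both LVA (T-type) and HVA (N-type) Ca2+ currents, as part of an ion-channel selectivity screen that also covered Na+ channels.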

[5] = target: T1, Voltage-dependent T-type calcium channel subunit alpha-1G; test: In vitro inhibition of alpha-1G T-type [Ca2+] channels expressed in HEK293 cells at 10 uM; type: functional, cell-based
Outline: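 Whole-cell patch clamp on HEK293 cells expressing α1G T-type Ca2+ channels, test compound at 10 µM. Percent inhibition of T-type current reported as mean ± SEM from repeated runs (n ≥ 3).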

[6] = Inhibition of LVA T-type [Ca2+] channels of major pelvic ganglion (MPG) neurons at 10 uM; type: functional; outline: as §1

T1 sequence (O43497 whole entry): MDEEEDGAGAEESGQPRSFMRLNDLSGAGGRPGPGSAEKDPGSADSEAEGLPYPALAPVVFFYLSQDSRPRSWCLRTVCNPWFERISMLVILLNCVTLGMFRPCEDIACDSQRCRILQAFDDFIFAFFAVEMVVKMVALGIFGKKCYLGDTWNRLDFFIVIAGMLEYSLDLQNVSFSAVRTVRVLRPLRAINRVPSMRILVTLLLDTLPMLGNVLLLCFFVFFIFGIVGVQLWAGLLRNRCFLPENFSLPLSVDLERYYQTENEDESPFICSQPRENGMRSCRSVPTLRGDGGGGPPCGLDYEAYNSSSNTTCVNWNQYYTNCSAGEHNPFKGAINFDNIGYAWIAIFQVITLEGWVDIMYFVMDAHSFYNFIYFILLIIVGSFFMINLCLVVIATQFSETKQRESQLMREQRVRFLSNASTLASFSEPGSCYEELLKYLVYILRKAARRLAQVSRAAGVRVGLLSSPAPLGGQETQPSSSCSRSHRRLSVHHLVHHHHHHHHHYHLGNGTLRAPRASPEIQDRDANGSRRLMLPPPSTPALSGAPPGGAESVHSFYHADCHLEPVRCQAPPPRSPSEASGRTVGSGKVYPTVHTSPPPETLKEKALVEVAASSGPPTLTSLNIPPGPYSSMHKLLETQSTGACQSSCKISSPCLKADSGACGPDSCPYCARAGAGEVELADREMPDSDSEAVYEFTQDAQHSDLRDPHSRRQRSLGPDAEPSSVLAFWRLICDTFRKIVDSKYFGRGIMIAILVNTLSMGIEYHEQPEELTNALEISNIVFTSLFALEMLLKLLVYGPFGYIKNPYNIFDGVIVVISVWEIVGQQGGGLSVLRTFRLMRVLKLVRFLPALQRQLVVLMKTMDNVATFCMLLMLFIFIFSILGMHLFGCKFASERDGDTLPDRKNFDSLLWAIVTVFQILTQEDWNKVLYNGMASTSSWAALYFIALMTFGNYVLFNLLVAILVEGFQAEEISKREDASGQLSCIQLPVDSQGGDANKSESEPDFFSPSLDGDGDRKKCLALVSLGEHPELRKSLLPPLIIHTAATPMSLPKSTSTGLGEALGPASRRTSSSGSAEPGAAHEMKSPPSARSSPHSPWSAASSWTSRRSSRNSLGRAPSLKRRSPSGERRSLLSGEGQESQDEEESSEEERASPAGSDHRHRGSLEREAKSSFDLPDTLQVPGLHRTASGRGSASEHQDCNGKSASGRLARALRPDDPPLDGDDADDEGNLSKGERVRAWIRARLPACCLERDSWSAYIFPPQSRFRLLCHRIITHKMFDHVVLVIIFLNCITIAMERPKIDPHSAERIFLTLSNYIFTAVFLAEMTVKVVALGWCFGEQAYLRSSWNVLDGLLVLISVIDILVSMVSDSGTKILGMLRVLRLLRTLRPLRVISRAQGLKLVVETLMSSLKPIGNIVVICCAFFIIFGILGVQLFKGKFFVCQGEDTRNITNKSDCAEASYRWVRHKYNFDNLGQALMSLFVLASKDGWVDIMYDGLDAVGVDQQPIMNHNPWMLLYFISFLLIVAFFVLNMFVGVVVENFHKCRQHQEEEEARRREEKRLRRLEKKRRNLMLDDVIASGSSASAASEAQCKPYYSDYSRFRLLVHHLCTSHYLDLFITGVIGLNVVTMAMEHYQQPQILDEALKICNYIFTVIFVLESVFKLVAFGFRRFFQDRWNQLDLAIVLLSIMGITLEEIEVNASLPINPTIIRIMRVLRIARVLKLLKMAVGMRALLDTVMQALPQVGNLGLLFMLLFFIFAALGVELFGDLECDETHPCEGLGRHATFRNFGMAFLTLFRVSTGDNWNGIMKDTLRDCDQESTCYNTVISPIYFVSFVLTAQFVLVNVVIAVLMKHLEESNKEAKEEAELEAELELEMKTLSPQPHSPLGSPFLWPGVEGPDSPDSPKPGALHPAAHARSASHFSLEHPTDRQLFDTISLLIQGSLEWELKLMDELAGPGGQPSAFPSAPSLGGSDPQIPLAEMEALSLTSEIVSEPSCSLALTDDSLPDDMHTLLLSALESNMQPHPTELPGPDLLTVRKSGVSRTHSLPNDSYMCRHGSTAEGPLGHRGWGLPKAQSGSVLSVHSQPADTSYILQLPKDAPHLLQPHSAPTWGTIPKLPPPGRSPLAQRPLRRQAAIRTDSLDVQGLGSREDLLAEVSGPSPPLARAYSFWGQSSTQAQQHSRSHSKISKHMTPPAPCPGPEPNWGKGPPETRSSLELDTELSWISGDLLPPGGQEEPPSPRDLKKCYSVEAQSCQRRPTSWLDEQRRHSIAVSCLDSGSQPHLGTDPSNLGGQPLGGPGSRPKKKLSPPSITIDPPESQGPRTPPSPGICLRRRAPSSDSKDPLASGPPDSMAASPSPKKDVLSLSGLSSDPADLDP
Sequence of Voltage-dependent N-type calcium channel subunit alpha-1B (Homo sapiens) (Q00975 whole entry, looked up): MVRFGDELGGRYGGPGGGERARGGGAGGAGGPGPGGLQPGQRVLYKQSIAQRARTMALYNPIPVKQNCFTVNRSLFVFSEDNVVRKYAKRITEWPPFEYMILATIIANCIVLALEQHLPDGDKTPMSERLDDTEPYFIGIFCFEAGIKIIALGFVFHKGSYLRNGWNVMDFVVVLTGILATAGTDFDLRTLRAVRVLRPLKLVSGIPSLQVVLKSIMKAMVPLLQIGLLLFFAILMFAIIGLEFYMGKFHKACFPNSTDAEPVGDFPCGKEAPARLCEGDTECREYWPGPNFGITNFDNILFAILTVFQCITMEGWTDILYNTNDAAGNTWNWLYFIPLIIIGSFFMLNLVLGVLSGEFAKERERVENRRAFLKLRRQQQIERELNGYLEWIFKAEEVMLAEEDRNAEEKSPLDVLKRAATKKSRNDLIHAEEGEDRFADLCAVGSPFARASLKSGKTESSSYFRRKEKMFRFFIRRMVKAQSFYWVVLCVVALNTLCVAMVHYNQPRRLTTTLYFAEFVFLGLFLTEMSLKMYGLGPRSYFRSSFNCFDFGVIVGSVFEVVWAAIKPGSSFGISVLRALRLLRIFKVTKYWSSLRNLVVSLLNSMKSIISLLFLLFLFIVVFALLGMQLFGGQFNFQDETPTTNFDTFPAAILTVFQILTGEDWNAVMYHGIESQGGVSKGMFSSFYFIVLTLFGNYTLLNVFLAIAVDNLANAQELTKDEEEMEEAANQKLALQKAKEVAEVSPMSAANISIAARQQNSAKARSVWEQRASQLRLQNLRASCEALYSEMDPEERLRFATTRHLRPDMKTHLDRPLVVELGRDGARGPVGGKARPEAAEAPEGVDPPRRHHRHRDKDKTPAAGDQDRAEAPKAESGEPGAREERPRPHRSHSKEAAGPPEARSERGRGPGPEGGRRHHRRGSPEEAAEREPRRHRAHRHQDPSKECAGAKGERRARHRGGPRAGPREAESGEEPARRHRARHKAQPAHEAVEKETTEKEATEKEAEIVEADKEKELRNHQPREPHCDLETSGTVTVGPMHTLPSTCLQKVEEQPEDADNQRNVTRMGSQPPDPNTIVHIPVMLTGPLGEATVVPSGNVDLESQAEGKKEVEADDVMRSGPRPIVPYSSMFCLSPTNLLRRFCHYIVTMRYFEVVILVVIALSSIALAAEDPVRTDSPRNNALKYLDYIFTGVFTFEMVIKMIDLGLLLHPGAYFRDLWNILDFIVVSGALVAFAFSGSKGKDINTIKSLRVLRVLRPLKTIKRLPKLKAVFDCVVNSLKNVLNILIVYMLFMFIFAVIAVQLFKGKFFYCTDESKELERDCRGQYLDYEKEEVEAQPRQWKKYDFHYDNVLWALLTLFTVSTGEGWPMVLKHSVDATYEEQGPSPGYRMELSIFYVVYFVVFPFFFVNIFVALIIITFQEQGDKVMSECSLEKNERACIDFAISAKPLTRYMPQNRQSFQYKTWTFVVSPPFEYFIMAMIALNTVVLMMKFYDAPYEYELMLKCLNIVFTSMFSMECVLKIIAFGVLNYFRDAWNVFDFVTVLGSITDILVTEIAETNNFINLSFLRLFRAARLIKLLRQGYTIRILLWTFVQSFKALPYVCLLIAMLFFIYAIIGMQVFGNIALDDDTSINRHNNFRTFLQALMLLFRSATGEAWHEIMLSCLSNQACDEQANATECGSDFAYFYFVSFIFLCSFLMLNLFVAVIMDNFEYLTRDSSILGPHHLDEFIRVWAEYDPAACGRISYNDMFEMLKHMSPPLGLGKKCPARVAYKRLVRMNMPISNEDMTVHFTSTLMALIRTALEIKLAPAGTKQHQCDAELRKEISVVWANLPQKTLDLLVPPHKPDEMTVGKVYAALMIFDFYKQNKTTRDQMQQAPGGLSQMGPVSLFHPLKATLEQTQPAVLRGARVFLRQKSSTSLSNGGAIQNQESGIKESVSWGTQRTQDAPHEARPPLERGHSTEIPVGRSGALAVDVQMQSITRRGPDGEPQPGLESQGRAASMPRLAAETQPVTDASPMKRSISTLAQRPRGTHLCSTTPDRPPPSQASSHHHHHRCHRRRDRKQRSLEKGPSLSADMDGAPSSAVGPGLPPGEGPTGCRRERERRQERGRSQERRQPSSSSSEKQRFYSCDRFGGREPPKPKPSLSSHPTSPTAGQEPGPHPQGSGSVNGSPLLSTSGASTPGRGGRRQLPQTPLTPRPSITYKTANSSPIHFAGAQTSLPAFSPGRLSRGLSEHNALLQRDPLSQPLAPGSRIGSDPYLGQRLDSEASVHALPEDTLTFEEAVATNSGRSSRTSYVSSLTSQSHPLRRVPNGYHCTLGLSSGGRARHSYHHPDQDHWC

Row | inhibition [1] | IC50 [3] | inhibition [5] | Compound | other results
1 | 66.8% | 14.4 µM | 43.5% | Nc1ccc(CNC(=O)CC2c3ccccc3N=C(N3CCCCC3)N2c2ccccc2)cc1 (stereo unspecified) | inhibition [4]: 18.4%; inhibition at 10 µM [6]: 4.7%
2 | 91.9% | 2.5 µM | 92.3% | O=C(CC1c2ccccc2N=C(N2CCCCC2)N1c1ccccc1)NCc1ccc([N+](=O)[O-])cc1 (stereo unspecified) | inhibition [4]: 32.2%; inhibition at 10 µM [6]: 37.7%
3 | 11.5% | 27.7 µM | 18.3% | COC(=O)CC1c2ccccc2N=C(N2CCCCC2)N1c1ccccc1 (stereo unspecified) | –
4 | 32.7% | – | – | CN1CCN(C2=Nc3ccccc3C(CC(=O)OCc3ccccc3)N2c2ccccc2)CC1 (stereo unspecified) | –
5 | 84.7% | 0.25 µM | 89.9% | Cc1ccc(S(=O)(=O)Nc2ccc(CNC(=O)CC3c4ccccc4N=C(N4CCCCC4)N3c3ccccc3)cc2)cc1 (stereo unspecified) | inhibition [4]: 38.7%; inhibition at 10 µM [6]: 29%
6 | 15.6% | – | – | O=C(CC1c2ccccc2N=C(N2CCCCC2)N1c1ccccc1)OCc1ccccc1 (stereo unspecified) | –
7 | 63.8% | 21.6 µM | 40.5% | O=C(CC1c2ccccc2N=C(N2CCOCC2)N1c1ccccc1)NCc1ccccc1 (stereo unspecified) | –
8 | 70.3% | 35.8 µM | 29% | CN1CCN(C2=Nc3ccccc3C(CC(=O)NCc3ccccc3)N2c2ccccc2)CC1 (stereo unspecified) | –
9 | 20.9% | – | – | O=C(CC1c2ccccc2N=C(N2CCOCC2)N1c1ccccc1)OCc1ccccc1 (stereo unspecified) | –
10 | 77% | 0.9 µM | 90.1% | O=C(CC1c2ccccc2N=C(N2CCCCC2)N1c1ccccc1)NCc1ccccc1 (stereo unspecified) | inhibition [4]: 12%; inhibition at 10 µM [6]: 76%
11 | 8% | – | – | O=C(O)CC1c2ccccc2N=C(N2CCCCC2)N1c1ccccc1 (stereo unspecified) | –
12 | 80.5% | 0.2 µM | 89% | O=C(CC1c2ccccc2N=C(N2CCCCC2)N1c1ccccc1)NCc1ccc(NS(=O)(=O)c2ccc(F)cc2)cc1 (stereo unspecified) | inhibition [4]: 50.8%; inhibition at 10 µM [6]: 49.6%

The remaining lines, values behind:

Row | Compound | inhibition [1] | IC50 [3] | inhibition [5] | other results
13 | COC(=O)CC1c2ccccc2N=C(N2CCCCC2)N1C1CCCCC1 (stereo unspecified) | 27% | – | – | –
14 | COC(=O)CC1c2ccccc2N=C(c2ccccc2)N1c1ccccc1 (stereo unspecified) | 51.5% | 10.7 µM | – | inhibition [2]: 50%
15 | O=C(CC1c2ccccc2N=C(c2ccccc2)N1c1ccccc1)NCc1ccccc1 (stereo unspecified) | 14.8% | – | – | –
16 | COC(=O)CC1c2ccccc2N=C(N2CCOCC2)N1c1ccccc1 (stereo unspecified) | 14% | – | – | –
17 | COC(=O)CC1c2ccccc2N=C(N2CCN(C)CC2)N1C1CCCCC1 (stereo unspecified) | 3% | – | – | –
18 | O=C(O)CC1c2ccccc2N=C(N2CCOCC2)N1c1ccccc1 (stereo unspecified) | 9% | – | – | –
19 | COC(=O)CC1c2ccccc2N=C(N2CCN(C)CC2)N1c1ccccc1 (stereo unspecified) | 15% | – | – | –
20 | O=C(O)CC1c2ccccc2N=C(c2ccccc2)N1c1ccccc1 (stereo unspecified) | 7.2% | – | – | –
21 | COC(=O)CC1c2ccccc2N=C(N2CCOCC2)N1C1CCCCC1 (stereo unspecified) | 12.2% | – | – | –
22 | O=C(CC1c2ccccc2N=C(c2ccccc2)N1c1ccccc1)OCc1ccccc1 (stereo unspecified) | 14.2% | – | – | –
23 | COC(=O)CC1c2ccccc2N=C(N2CCN(C)CC2)N1C(C)C (stereo unspecified) | 0% | – | – | –
24 | CN1CCN(C2=Nc3ccccc3C(CC(=O)O)N2c2ccccc2)CC1 (stereo unspecified) | 15% | – | – | –
25 | COCC(=O)O[C@]1(CCN(C)CCCc2nc3ccccc3[nH]2)CCc2cc(F)ccc2[C@@H]1C(C)C | 86% | – | 95.9% | –
26 | COC(=O)CC1c2ccccc2N=C(N2CCOCC2)N1C(C)C (stereo unspecified) | 0% | – | – | –
27 | COC(=O)CC1c2ccccc2N=C(N2CCCCC2)N1C(C)C (stereo unspecified) | 8% | – | – | –
